This is an account of results in ChEMBL document CHEMBL1140064, “Anxiolytic-like effects of N,N-dialkyl-2-phenylindol-3-ylglyoxylamides by modulation of translocator protein promoting neurosteroid biosynthesis” (J Med Chem, 2008).

Assay [1] concerns the target Translocator protein (Rattus norvegicus, UniProt P16257). Briefly: Displacement of [3H]PK11195 from translocator protein in rat kidney mitochondrial membrane. Format: cell membranes.
Assay [2] relates to C6. In words: Induction of pregnenolone biosynthesis in rat C6 cells assessed as increase in pregnenolone level at 40 uM after 2 hrs by ELISA relative to control. The format is functional. The essentials: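 Rat C6 glioma cells grown in DMEM with 10% FBS, 2 mM L-glutamine, penicillin/streptomycin, seeded ~10 000 cells/well. Exposed to compound at 40 µM for 2 h at 37 °C, with DMSO/ethanol ≤0.5% (v/v) kept constant. Pregnenolone secreted into the medium measured by competitive ELISA; mean ± SEM of at least three determinations.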

pKi: −log10 of the molar value.

Translocator protein, sequence (P16257 whole entry, looked up): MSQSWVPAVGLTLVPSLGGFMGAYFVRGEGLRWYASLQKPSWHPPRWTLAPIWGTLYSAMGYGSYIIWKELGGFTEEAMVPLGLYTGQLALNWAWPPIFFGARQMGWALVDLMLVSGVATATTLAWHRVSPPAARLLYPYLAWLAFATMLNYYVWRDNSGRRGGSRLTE

The compound `CCCCCN(C)C(=O)C(=O)c1c(-c2ccc(Cl)cc2)[nH]c2ccc(Cl)cc12` showed a pKi in assay [1] of 9.74. The Activity in assay [2] amounted to 31%. As for `CCCCN(CCCC)C(=O)C(=O)c1c(-c2ccc(C(F)(F)F)cc2)[nH]c2ccccc12`, in assay [1], the pKi was 8.94. Moreover, the Activity in assay [2] amounted to 60%.

`CCN(Cc1ccccc1)C(=O)C(=O)c1c(-c2ccccc2)[nH]c2c(Cl)cccc12`: in assay [1], the pKi was 8.30. Also, in assay [2], the Activity amounted to 0%. For the compound `CCN(C)C(=O)C(=O)c1c(-c2ccc(Cl)cc2)[nH]c2ccc(Cl)cc12`, the pKi in assay [1] was 8.02. Besides, the Activity in assay [2] turned out to be 0%. As for `CCCN(CCC)C(=O)C(=O)c1c(-c2ccccc2)[nH]c2ccc(OC)cc12`, the pKi in assay [1] is 6.48. Further, the Activity in assay [2] was 45%.

Consider `CCCCCCN(CCCCCC)C(=O)C(=O)c1c(-c2ccccc2)[nH]c2ccc(OC)cc12`, for which, in assay [1], the pKi was 7.45. Moreover, the Activity in assay [2] was determined as 87%. In the case of `CCN(Cc1ccccc1)C(=O)C(=O)c1c(-c2ccc(C(F)(F)F)cc2)[nH]c2ccccc12`, the pKi in assay [1] was 9.00.

With `CCCN(CCC)C(=O)C(=O)c1c(-c2ccccc2)[nH]c2ccccc12`, the Activity in assay [2] is given as 8%. `CCCN(CCC)C(=O)C(=O)c1c(-c2ccc([N+](=O)[O-])cc2)[nH]c2ccccc12` showed a pKi in assay [1] of 9.02. In addition, in assay [2], the Activity turned out to be 70%. In assay [1], `CCCCN(C)C(=O)C(=O)c1c(-c2ccccc2)[nH]c2ccc(Cl)cc12` gave a pKi of 8.41. Further, the Activity in assay [2] is 70%. `CCCCCCN(CCCCCC)C(=O)C(=O)c1c(-c2ccc(F)cc2)[nH]c2ccc(F)cc12` gave a pKi in assay [1] of 9.02. For the same compound, in assay [2], the Activity amounted to 40%.

`CCCCN(CCCC)C(=O)C(=O)c1c(-c2ccc(F)cc2)[nH]c2ccc(Cl)cc12` gave a pKi in assay [1] of 8.52. Moreover, the Activity in assay [2] is reported as 37%. In turn, `CCN(Cc1ccccc1)C(=O)C(=O)c1c(-c2ccccc2)[nH]c2ccc(F)cc12` gave a pKi in assay [1] of 8.88. In assay [1], `CCCN(CCC)C(=O)C(=O)c1c(-c2ccc(F)cc2)[nH]c2ccc(F)cc12` gave a pKi of 8.17. For the same compound, the Activity in assay [2] is given as 17%. In assay [1], `CCCCN(CCCC)C(=O)C(=O)c1c(-c2ccccc2)[nH]c2ccc(F)cc12` gave a pKi of 8.40. In addition, the Activity in assay [2] turned out to be 88%.

Regarding `CCCN(CCC)C(=O)C(=O)c1c(-c2ccccc2)[nH]c2ccc(F)cc12`, the pKi in assay [1] is 8.57. The Activity in assay [2] came to 66%. In assay [1], `CCCCCCN(CCCCCC)C(=O)C(=O)c1c(-c2ccccc2)[nH]c2ccc([N+](=O)[O-])cc12` had a pKi of 7.52. In addition, in assay [2], the Activity is recorded as 115%. In assay [1], `CCCCN(CC)C(=O)C(=O)c1c(-c2ccc(Cl)cc2)[nH]c2ccc(Cl)cc12` had a pKi of 9.44. Further, the Activity in assay [2] was 11%. As for `CCN(Cc1ccccc1)C(=O)C(=O)c1c(-c2ccccc2)[nH]c2ccc([N+](=O)[O-])cc12`, in assay [1], the pKi was 7.74. The Activity in assay [2] stood at 0%. In assay [1], `CCCCCCN(CCCCCC)C(=O)C(=O)c1c(-c2ccc(C(F)(F)F)cc2)[nH]c2ccccc12` had a pKi of 9.00. In addition, the Activity in assay [2] was 85%.

The compound `CCCCN(CC)C(=O)C(=O)c1c(-c2ccccc2)[nH]c2ccccc12` had a pKi in assay [1] of 7.90. Also, in assay [2], the Activity is recorded as 43%.

`CCCCN(CCCC)C(=O)C(=O)c1c(-c2ccccc2)[nH]c2c(C)cccc12` showed a pKi in assay [1] of 8.22. For the same compound, the Activity in assay [2] worked out at 71%. Turning to `CCCCCCN(CCCCCC)C(=O)C(=O)c1c(-c2ccccc2)[nH]c2c(Cl)cccc12`, the pKi in assay [1] was 8.62. The Activity in assay [2] amounted to 0%. Compound `CCCCN(C)C(=O)C(=O)c1c(-c2ccc(Cl)cc2)[nH]c2ccccc12` showed a pKi in assay [1] of 7.96. `CCN(Cc1ccccc1)C(=O)C(=O)c1c(-c2ccc(C)cc2)[nH]c2ccccc12`: in assay [1], the pKi is 8.58. Besides, the Activity in assay [2] amounted to 86%. For `CCN(Cc1ccccc1)C(=O)C(=O)c1c(-c2ccc(F)cc2)[nH]c2ccc(Cl)cc12`, in that order: 8.40 and 0%. Consider `CCCN(CCC)C(=O)C(=O)c1c(-c2ccccc2)[nH]c2ccc([N+](=O)[O-])cc12`, for which the pKi in assay [1] was 7.69. In addition, the Activity in assay [2] was 91%. For `CCN(Cc1ccccc1)C(=O)C(=O)c1c(-c2ccc(Cl)cc2)[nH]c2ccc(Cl)cc12`, the Activity in assay [2] worked out at 171%. In assay [1], `CCCN(CCC)C(=O)C(=O)c1c(-c2ccccc2)[nH]c2c(Cl)cccc12` gave a pKi of 7.85. The Activity in assay [2] is reported as 0%. `CCCCN(CCCC)C(=O)C(=O)c1c(-c2ccc(F)cc2)[nH]c2ccc(F)cc12` had a negative logarithm of the Ki (pKi) in assay [1] of 8.36. The Activity in assay [2] stood at 91%.

For the compound `CCCCN(CCCC)C(=O)C(=O)c1c(-c2ccccc2)[nH]c2c(Cl)cccc12`, the pKi in assay [1] was 8.47. Also, the Activity in assay [2] amounted to 0%. With `CCCCCCN(CCCCCC)C(=O)C(=O)c1c(-c2ccccc2)[nH]c2ccccc12`, the Activity in assay [2] was found to be 30%. Take `CCC(C)N(C)C(=O)c1cc2ccccc2c(-c2ccccc2Cl)n1` (stereo unspecified) [PK-11195]: the Activity in assay [2] was 48%. In assay [1], `CCN(C)C(=O)C(=O)c1c(-c2ccccc2)[nH]c2ccccc12` gave a pKi of 6.03. Compound `CCCCCCN(CCCCCC)C(=O)C(=O)c1c(-c2ccccc2)[nH]c2c(C)cccc12` had a pKi in assay [1] of 8.72. In addition, the Activity in assay [2] turned out to be 63%. The corresponding values for `CCCCN(C)C(=O)C(=O)c1c(-c2ccc(Cl)cc2)[nH]c2ccc(Cl)cc12` are 9.82 and 67%. In turn, `CCCCCN(C)C(=O)C(=O)c1c(-c2ccc(Cl)cc2)[nH]c2ccccc12` showed a pKi in assay [1] of 8.47. Besides, the Activity in assay [2] was 65%. `CCCCN(CC)C(=O)C(=O)c1c(-c2ccccc2)[nH]c2ccc(Cl)cc12` gave a pKi in assay [1] of 8.74. Besides, the Activity in assay [2] was 72%. Turning to `CCCN(CCC)C(=O)C(=O)c1c(-c2ccc(Cl)cc2)[nH]c2ccccc12`, the Activity in assay [2] worked out at 40%.

`CCCCN(CCCC)C(=O)C(=O)c1c(-c2ccccc2)[nH]c2ccc(OC)cc12` showed a negative logarithm of the Ki (pKi) in assay [1] of 7.19. Further, the Activity in assay [2] amounted to 36%. For `CCCCN(CC)C(=O)C(=O)c1c(-c2ccc(Cl)cc2)[nH]c2ccccc12`, the pKi in assay [1] is 8.44. In addition, the Activity in assay [2] came out at 32%. As for `CCCN(CCC)C(=O)C(=O)c1c(-c2ccccc2)[nH]c2ccc(Cl)cc12`, the Activity in assay [2] came to 10%. Consider `CCCCN(CCCC)C(=O)C(=O)c1c(-c2ccc([N+](=O)[O-])cc2)[nH]c2ccccc12`, for which, in assay [1], the pKi was 9.57. Further, the Activity in assay [2] was 64%. Turning to `CCCCCCN(CCCCCC)C(=O)C(=O)c1c(-c2ccccc2)[nH]c2ccc(F)cc12`, the pKi in assay [1] is 9.43. The Activity in assay [2] is listed as 36%. In the case of `CCCCCN(C)C(=O)C(=O)c1c(-c2ccccc2)[nH]c2ccccc12`, the pKi in assay [1] is 7.92. For the same compound, the Activity in assay [2] came to 36%.

Turning to `CCCCN(CCCC)C(=O)C(=O)c1c(-c2ccccc2)[nH]c2ccc([N+](=O)[O-])cc12`, the pKi in assay [1] was 7.67. For the same compound, the Activity in assay [2] is reported as 102%.

Regarding `CCCCN(C)C(=O)C(=O)c1c(-c2ccccc2)[nH]c2ccccc12`, the pKi in assay [1] is 7.27. Also, the Activity in assay [2] came to 32%. For `CCN(Cc1ccccc1)C(=O)C(=O)c1c(-c2ccccc2)[nH]c2ccc(Cl)cc12`, in that order: 8.34 and 85%. In turn, `CCCCCN(C)C(=O)C(=O)c1c(-c2ccccc2)[nH]c2ccc(Cl)cc12` showed a negative logarithm of the Ki (pKi) in assay [1] of 8.44. In addition, the Activity in assay [2] came to 76%. For `CCN(Cc1ccccc1)C(=O)C(=O)c1c(-c2ccccc2)[nH]c2c(C)cccc12`, in that order: 8.64 and 0%. `CCN(Cc1ccccc1)C(=O)C(=O)c1c(-c2ccc(F)cc2)[nH]c2ccc(F)cc12` had a pKi in assay [1] of 8.78.

In assay [1], `CCN(Cc1ccccc1)C(=O)C(=O)c1c(-c2ccccc2)[nH]c2ccccc12` had a negative logarithm of the Ki (pKi) of 7.96. The Activity in assay [2] stood at 20%. For `CCCN(CCC)C(=O)C(=O)c1c(-c2ccc(C(F)(F)F)cc2)[nH]c2ccccc12`, in that order: 8.77 and 66%.

Turning to `CCCCN(CCCC)C(=O)C(=O)c1c(-c2ccccc2)[nH]c2ccccc12`, the Activity in assay [2] is given as 23%. In the case of `CCN(Cc1ccccc1)C(=O)C(=O)c1c(-c2ccc([N+](=O)[O-])cc2)[nH]c2ccccc12`, the pKi in assay [1] is 9.26. Also, the Activity in assay [2] was found to be 103%. `CCCN(CCC)C(=O)C(=O)c1c(-c2ccc(F)cc2)[nH]c2ccc(Cl)cc12`: the negative-log Ki (pKi) in assay [1] is 8.55. Also, in assay [2], the Activity came to 42%. In assay [1], `CCN(Cc1ccccc1)C(=O)C(=O)c1c(-c2ccc(Cl)cc2)[nH]c2ccccc12` showed a pKi of 8.89. Besides, the Activity in assay [2] is given as 136%. As to `CCCN(CCC)C(=O)C(=O)c1c(-c2ccc(Cl)cc2)[nH]c2ccc(Cl)cc12`, the Activity in assay [2] was 49%. `CCN(Cc1ccccc1)C(=O)C(=O)c1c(-c2ccccc2)[nH]c2ccc(OC)cc12`: in assay [1], the pKi is 7.16. As to `CCN(Cc1ccccc1)C(=O)C(=O)c1c(-c2ccc(F)cc2)[nH]c2ccccc12`, the negative-log Ki (pKi) in assay [1] is 8.77. Also, the Activity in assay [2] is given as 96%. In turn, `CCCCCCN(CCCCCC)C(=O)C(=O)c1c(-c2ccc([N+](=O)[O-])cc2)[nH]c2ccccc12` gave a pKi in assay [1] of 9.64. Besides, the Activity in assay [2] is on record as 88%.

With `CCCN(CCC)C(=O)C(=O)c1c(-c2ccccc2)[nH]c2c(C)cccc12`, the pKi in assay [1] is 7.60. Besides, the Activity in assay [2] was 129%. For `CN1C(=O)CN=C(c2ccc(Cl)cc2)c2cc(Cl)ccc21` [RO-54864], the Activity in assay [2] is 41%.
